Source: ChEMBL document CHEMBL4265907, “Design, synthesis and pharmacological evaluation of N4,N6-disubstituted pyrimidine-4,6-diamine derivatives as potent EGFR inhibitors in non-small cell lung cancer” (Eur J Med Chem, 2018)

Experiments:
[1] = Cmax in Sprague-Dawley rat at 30 mg/kg, po by UPLC-MS/MS analysis; format: ADME, organism-based; design: dose 30 mg/kg, route oral; conditions: in vivo
Outline: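 Four female and four male Sprague-Dawley rats, 200-220 g, fasted 12 h, then given a single oral dose of 30 mg/kg as a 0.5% CMC-Na suspension. Blood sampled at 0.083, 0.25, 0.5, 1, 2, 4, 8 and 24 h, plasma separated by centrifugation at 4000 r/min for 10 min, and analysed by UPLC–MS/MS. Parameters reported as mean ± SD, n=6.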

NCI-H3255 = assay: Induction of apoptosis in human H3255 cells assessed as viable cells at 1000 nM after 48 hrs by Annexin V-FITC/PI staining based flow cytometry (reference value: 87.9%); format: functional; conditions: NCI-H3255, 48 h, read-out: Activity
HCC827 = assay: Induction of apoptosis in human HCC827 cells assessed as early apoptotic cells at 250 nM after 48 hrs by Annexin V-FITC/PI staining based flow cytometry (reference value: 2.83%); format: functional
[2] = molecular target: T1, Epidermal growth factor receptor (Homo sapiens, UniProt P00533); assay: Inhibition of EGFR in human H3255 cells assessed as decrease in EGF-induced ERK1/2 phosphorylation by Western blot method; format: cell-based
Outline: (§1)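 Cell lysates prepared in protein lysis buffer and cleared at 12,000 g for 10 min at 4 °C. 50 μg protein per lane was run on a gel, transferred to PVDF and immunoblotted, with GAPDH as the loading control.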

NCI-H1975 = assay: Induction of apoptosis in human NCI-H1975 cells assessed as necrotic cells at 250 nM after 48 hrs by Annexin V-FITC/PI staining based flow cytometry (reference value: 2.31%); format: functional
[3] = molecular target: T1, Epidermal growth factor receptor; assay: Inhibition of EGFR in human A431 cells assessed as decrease in EGF-induced AKT phosphorylation by Western blot method; format: cell-based; outline: as §1

T1 sequence (P00533 whole entry): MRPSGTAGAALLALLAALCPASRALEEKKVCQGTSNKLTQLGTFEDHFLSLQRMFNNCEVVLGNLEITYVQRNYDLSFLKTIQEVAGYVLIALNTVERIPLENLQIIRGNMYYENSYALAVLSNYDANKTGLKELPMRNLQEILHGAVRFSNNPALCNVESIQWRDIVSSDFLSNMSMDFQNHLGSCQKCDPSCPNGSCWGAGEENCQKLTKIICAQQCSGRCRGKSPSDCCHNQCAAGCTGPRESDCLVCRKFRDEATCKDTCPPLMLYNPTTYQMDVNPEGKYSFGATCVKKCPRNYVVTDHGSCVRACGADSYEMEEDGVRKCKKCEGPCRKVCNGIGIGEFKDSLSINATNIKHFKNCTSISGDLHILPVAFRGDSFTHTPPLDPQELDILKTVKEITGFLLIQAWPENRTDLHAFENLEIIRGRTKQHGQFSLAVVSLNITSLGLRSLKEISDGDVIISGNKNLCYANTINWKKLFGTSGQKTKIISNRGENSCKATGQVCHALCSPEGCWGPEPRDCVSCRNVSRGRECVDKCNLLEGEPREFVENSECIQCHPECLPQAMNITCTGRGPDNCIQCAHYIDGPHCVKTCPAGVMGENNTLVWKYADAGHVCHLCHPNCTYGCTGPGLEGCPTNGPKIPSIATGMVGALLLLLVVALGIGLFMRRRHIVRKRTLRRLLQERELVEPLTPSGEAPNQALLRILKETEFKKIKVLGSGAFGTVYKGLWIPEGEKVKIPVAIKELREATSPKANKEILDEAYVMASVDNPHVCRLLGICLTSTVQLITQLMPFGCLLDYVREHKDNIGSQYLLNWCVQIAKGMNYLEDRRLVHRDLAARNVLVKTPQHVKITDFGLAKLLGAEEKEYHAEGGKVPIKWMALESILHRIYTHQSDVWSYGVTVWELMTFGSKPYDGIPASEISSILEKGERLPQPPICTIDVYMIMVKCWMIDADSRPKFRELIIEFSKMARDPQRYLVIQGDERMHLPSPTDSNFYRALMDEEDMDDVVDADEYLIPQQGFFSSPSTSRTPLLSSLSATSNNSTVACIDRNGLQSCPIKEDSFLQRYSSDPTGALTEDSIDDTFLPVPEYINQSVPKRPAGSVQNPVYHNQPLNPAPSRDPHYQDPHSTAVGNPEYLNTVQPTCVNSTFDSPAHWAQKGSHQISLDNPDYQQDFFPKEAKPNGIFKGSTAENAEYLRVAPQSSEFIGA

Compound: COc1cccc(Nc2cc(Nc3cc(OC)ccc3OC)ncn2)c1
- Cmax [1]: 1060 ng/mL
- viability at 1 µM (NCI-H3255): 65.4%
- Activity (HCC827): 15.5%
- inhibition [2]: Dose-dependent effect
- Activity (NCI-H1975): 7.95%
- inhibition [3]: Dose-dependent effect
